Test [1] is filed under the species Rattus norvegicus. The test can be described thus: Minimum effective dose (MED) perorally in passive cutaneous anaphylaxis (PCA) model for 50% inhibition in Sprague-Dawley rat. In kind it is functional. As to conditions: po, read-out: MED. In a few lines: (§1)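 Sprague-Dawley rat passive cutaneous anaphylaxis with oral dosing of a Klucel suspension at 10, 5 and/or 2.5 mg/kg, six animals per dose. MED po is the lowest dose producing >50% inhibition at p ≤ 0.05 (Student's t test).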

Test [2] relates to Rattus norvegicus. Briefly: Minimum effective dose (MED) intraperitoneally in passive cutaneous anaphylaxis (PCA) model for 50% inhibition in Sprague-Dawley rat. It is filed as functional. The note with it: ip, read-out: MED. In a few lines: (§2)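 Rat passive cutaneous anaphylaxis in Sprague-Dawley rats. Compounds given ip as a Klucel suspension at 5, 1.25 and/or 0.31 mg/kg (some at 10, 2.5 and 0.63 mg/kg ip), six animals per dose. MED is the lowest dose giving >50% inhibition with p ≤ 0.05 (Student's t test). Where data sufficed, ID50 with 95% confidence range was derived from experiments of six animals each.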

The species named for test [3] is Rattus norvegicus. The test can be described thus: Concentration of compound perorally in passive cutaneous anaphylaxis (PCA) model for 50% inhibition in Sprague-Dawley rat; IN-Ineffective. In kind it is functional, organism-based. The method in brief:
as §1

For test [4], the system named is Rattus norvegicus. Briefly: Concentration of compound intraperitoneally in passive cutaneous anaphylaxis (PCA) model for 50% inhibition in Sprague-Dawley rat. It is filed as functional. As to conditions: ip, read-out: ID50 (the source's name). The method in brief: as §2

Molecules are shown by their SMILES. Activity calls are given as the source filed them. The calls are words filed in the database; no cut-off is given here.

The values that follow come from ChEMBL document CHEMBL1122220, “Synthesis and antiallergic activity of some acidic derivatives of 4H-pyrimido[2,1-b]benzazol-4-ones” (1983).

As for `O=C(O)c1cnc2oc3ccccc3n2c1=O`, the minimal effective dose was over 10 mg/kg in the test filed under Rattus norvegicus [1] and over 5 mg/kg with Rattus norvegicus [2].

As to `O=C(Nc1nn[nH]n1)c1cnc2oc3ccccc3n2c1=O`, the results for the minimal effective dose in the test listed under Rattus norvegicus [1] and with Rattus norvegicus [2] were 10 mg/kg and 1.25 mg/kg, respectively.

Consider `O=C(Nc1nn[nH]n1)c1cc(=O)n2c(n1)oc1ccccc12`, for which the minimal effective dose in the test filed under Rattus norvegicus [1] is over 10 mg/kg; with Rattus norvegicus [2] it was 1.25 mg/kg.

`O=c1c(-c2nnn[nH]2)cnc2oc3ccccc3n12`: the minimal effective dose in the test filed under Rattus norvegicus [1] was 5 mg/kg; in the test with Rattus norvegicus [2], 1.25 mg/kg.

On to `Cn1c2ccccc2n2c(=O)c(C(=O)O)cnc12`, for which the values for the minimal effective dose in the test filed under Rattus norvegicus [1] and in the test with Rattus norvegicus [2] were over 10 mg/kg and 0.63 mg/kg, respectively.

With `Cn1c2ccccc2n2c(=O)c(C(=O)Nc3nn[nH]n3)cnc12`, the minimal effective dose in the test listed under Rattus norvegicus [1] was over 10 mg/kg; with Rattus norvegicus [2], 0.31 mg/kg.

`Cn1c2ccccc2n2c(=O)c(-c3nnn[nH]3)cnc12`: the minimal effective dose came to 2.5 mg/kg in the test filed under Rattus norvegicus [1] and 0.31 mg/kg in the test on Rattus norvegicus [2].

As to `O=c1cc(-c2nn[nH]n2)nc2oc3ccccc3n12`, the minimal effective dose in the test listed under Rattus norvegicus [1] is over 10 mg/kg; in the test on Rattus norvegicus [2], 1.25 mg/kg.

For `O=C(O)c1cnc2sc3ccccc3n2c1=O`, the minimal effective dose was over 10 mg/kg in the test listed under Rattus norvegicus [1] and over 5 mg/kg with Rattus norvegicus [2].

As for `Cn1c2ccccc2n2c(=O)cc(C(=O)Nc3nn[nH]n3)nc12`, the minimal effective dose in the test listed under Rattus norvegicus [1] was found to be 10 mg/kg; in the test with Rattus norvegicus [2], 1.25 mg/kg.

For the compound `O=C(O)c1cc(=O)n2c(n1)oc1ccccc12`, the figures for the minimal effective dose in the test listed under Rattus norvegicus [1] and in the test on Rattus norvegicus [2] were over 10 mg/kg and 5 mg/kg, respectively.

Consider `Cn1c2ccccc2n2c(=O)cc(C(=O)O)nc12`, for which the minimal effective dose in the test listed under Rattus norvegicus [1] was over 10 mg/kg; in the test on Rattus norvegicus [2] it was over 5 mg/kg.

On to `O=C(Nc1nn[nH]n1)c1cnc2sc3ccccc3n2c1=O`, for which the minimal effective dose is over 10 mg/kg in the test listed under Rattus norvegicus [1] and 1.25 mg/kg in the test on Rattus norvegicus [2].

For `Cn1c2ccccc2n2c(=O)cc(-c3nn[nH]n3)nc12`, in the test with Rattus norvegicus [2], the minimal effective dose was 5 mg/kg.

Take `O=c1cc(-c2nn[nH]n2)nc2sc3ccccc3n12`: the figures for the minimal effective dose in the test filed under Rattus norvegicus [1] and in the test with Rattus norvegicus [2] were over 10 mg/kg and 5 mg/kg, respectively.

Regarding `O=c1c(-c2nnn[nH]2)cnc2sc3ccccc3n12`, the minimal effective dose in the test filed under Rattus norvegicus [1] was over 10 mg/kg; with Rattus norvegicus [2], 1.25 mg/kg.

Consider `O=C(O)c1cc(=O)n2c(n1)sc1ccccc12`, for which the minimal effective dose was over 10 mg/kg in the test filed under Rattus norvegicus [1] and over 5 mg/kg in the test with Rattus norvegicus [2].

Turning to `O=C([O-])c1cc(=O)c2c(OCC(O)COc3cccc4oc(C(=O)[O-])cc(=O)c34)cccc2o1.[Na+].[Na+]` [CROMOLYN SODIUM], the ID50 result in the test listed under Rattus norvegicus [3] was “inactive”. Further, the ED50 with Rattus norvegicus [4] came out at 2.6 mg/kg.

With `O=C(Nc1nn[nH]n1)c1cc(=O)n2c(n1)sc1ccccc12`, the results for the minimal effective dose in the test listed under Rattus norvegicus [1] and in the test with Rattus norvegicus [2] were over 10 mg/kg and 1.25 mg/kg, respectively.
